Reference: ChEMBL document CHEMBL3351998, “Discovery of potent and specific dihydroisoxazole inhibitors of human transglutaminase 2” (J Med Chem, 2014)
Activity calls are given as the source filed them. The rule behind the calls is not given here.

Key:
[1] = target: T1, Protein-glutamine gamma-glutamyltransferase (Homo sapiens) (UniProt P21980); assay: Inhibition of human transglutaminase 2 using ((benzyloxy)carbony l)-L-glutaminylglycine peptide substrate assessed as Kinh/Ki ratio by GDH coupled assay
T1 sequence (whole entry): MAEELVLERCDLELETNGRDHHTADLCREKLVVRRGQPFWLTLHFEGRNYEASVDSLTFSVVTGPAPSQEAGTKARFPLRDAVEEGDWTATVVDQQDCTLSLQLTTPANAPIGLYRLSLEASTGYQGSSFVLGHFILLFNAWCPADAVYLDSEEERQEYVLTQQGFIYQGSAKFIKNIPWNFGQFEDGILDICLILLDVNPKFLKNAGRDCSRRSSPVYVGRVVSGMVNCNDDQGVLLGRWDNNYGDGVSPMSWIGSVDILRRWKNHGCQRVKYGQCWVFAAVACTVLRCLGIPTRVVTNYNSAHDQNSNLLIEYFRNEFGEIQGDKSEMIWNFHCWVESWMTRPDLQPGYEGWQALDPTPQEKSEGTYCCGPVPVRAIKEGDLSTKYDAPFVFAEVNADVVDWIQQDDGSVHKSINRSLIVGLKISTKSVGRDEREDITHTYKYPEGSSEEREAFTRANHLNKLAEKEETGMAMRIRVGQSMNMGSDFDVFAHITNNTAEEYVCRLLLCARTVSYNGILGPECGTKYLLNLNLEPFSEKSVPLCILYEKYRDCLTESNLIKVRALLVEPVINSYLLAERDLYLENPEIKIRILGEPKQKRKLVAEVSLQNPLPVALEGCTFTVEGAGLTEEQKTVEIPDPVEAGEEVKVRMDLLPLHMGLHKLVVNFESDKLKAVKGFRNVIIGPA
How it was run: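 Human TG2 (V224G variant) or codon-optimized murine TG2, E. coli-expressed, final ~0.34 and 0.22 μM respectively. Buffer: 200 mM MOPS pH 7.2, 5 mM CaCl2, 10 mM α-ketoglutarate, 300 μM NADH, 36 U/mL bovine GDH. Z-Gln-Gly at 10/20 mM. Inhibitors typically at 100/33.3/11.1/3.7 μM, 1% DMSO, added after ≥5 min pre-equilibration. A340 progress curves fitted to exponential decay; kinh/Ki from irreversible inhibition model.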

[2] = target: T2, Protein-glutamine gamma-glutamyltransferase K (Homo sapiens) (UniProt P22735); assay: Inhibition of human transglutaminase 1 using ((benzyloxy)carbonyl)-L-glutaminyl-L-serine peptide substrate assessed as Kinh/Ki ratio by GDH coupled assay
T2 sequence (whole entry): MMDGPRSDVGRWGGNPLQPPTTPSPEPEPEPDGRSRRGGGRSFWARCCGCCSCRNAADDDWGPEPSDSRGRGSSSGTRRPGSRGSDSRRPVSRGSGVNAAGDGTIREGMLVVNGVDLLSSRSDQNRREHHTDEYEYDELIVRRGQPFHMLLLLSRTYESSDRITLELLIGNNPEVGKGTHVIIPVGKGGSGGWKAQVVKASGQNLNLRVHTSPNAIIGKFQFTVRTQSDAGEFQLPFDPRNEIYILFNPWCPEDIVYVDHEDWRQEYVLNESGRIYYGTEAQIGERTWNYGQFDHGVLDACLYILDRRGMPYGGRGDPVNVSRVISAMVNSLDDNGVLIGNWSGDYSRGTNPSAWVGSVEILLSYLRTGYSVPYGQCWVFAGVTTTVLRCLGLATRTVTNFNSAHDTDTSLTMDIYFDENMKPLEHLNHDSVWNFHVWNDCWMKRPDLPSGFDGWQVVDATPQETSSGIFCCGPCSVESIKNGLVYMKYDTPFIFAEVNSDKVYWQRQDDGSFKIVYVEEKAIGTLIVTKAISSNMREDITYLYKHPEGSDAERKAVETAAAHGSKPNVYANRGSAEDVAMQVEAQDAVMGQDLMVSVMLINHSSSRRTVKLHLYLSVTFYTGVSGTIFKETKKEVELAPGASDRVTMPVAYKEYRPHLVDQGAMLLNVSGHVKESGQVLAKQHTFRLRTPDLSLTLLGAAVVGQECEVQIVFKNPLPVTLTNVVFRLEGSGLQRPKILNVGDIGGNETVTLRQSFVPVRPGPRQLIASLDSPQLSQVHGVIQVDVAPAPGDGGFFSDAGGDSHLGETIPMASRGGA
How it was run: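 Recombinant His-tagged human TG1 from E. coli Rosetta 2 pLysS, final ~0.37 μM, in 200 mM MOPS pH 7.2, 5 mM CaCl2, 10 mM α-ketoglutarate, 300 μM NADH, 36 U/mL GDH. Z-Gln-Ser at 20/40 mM. Inhibitors typically at 100/33.3/11.1/3.7 μM (1% DMSO), added after ≥5 min enzyme pre-equilibration. NADH loss read at 340 nm; progress curves fitted to exponential decay, kinh/Ki from irreversible model.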

With `O=C(NC[C@@H]1CC(Br)=NO1)[C@@H]1CCCN1C(=O)OCc1cccnc1` the Ratio [1] was 4.6 and the Ratio [2] was 4.3.
For `O=C(NC[C@@H]1CC(Br)=NO1)[C@@H]1C[C@@H](Cc2ccccc2)CN1C(=O)OCc1cnc2ccccc2c1`, the Ratio [1] was 10.2 and the Ratio [2] was 23.1.
In the case of `C[C@H](OC(=O)N1CCC[C@@H]1C(=O)NC[C@@H]1CC(Br)=NO1)c1cnc2ccccc2c1`, the Ratio [1] is reported as 3.7 and the Ratio [2] is reported as 8.7.
With `O=C(N[C@@H]1C[C@@H](C(=O)NC[C@@H]2CC(Br)=NO2)N(C(=O)OCc2cnc3ccccc3c2)C1)c1cnccn1` the Ratio [1] was 15.7 and the Ratio [2] was 12.
Work on `O=C(NC[C@@H]1CC(Br)=NO1)[C@@H]1CCCN1C(=O)OCc1ccccc1` yielded a Ratio [1] of 4.1 and a Ratio [2] of 4.5.
Compound `C#CCOC(=O)N1CCC[C@H]1C(=O)NC[C@@H]1CC(Br)=NO1` has a Ratio [1] of 2.4 and a Ratio [2] of 0.7.
In the case of `C#Cc1ccc(COC(=O)N2CCC[C@H]2C(=O)NC[C@@H]2CC(Br)=NO2)cc1`, the Ratio [1] is reported as 6.4 and the Ratio [2] is reported as 7.6.
Compound `O=C(NC[C@@H]1CC(Br)=NO1)[C@@H]1CCCN1C(=O)OCc1cccc(F)c1` has a Ratio [1] of 3.9 and a Ratio [2] of 5.6.
`O=C(NC[C@@H]1CC(Br)=NO1)[C@@H]1CCCCN1C(=O)OCc1cnc2ccccc2c1` gave a Ratio [1] of 12 and a Ratio [2] of 22.2.
`O=C(NC[C@@H]1CC(Br)=NO1)[C@@H]1C[C@@H](c2ccc(Cl)cc2)CN1C(=O)OCc1cnc2ccccc2c1` gave a Ratio [1] of 12 and a Ratio [2] of 15.4.
`O=C(NC[C@@H]1CC(Br)=NO1)[C@@H]1C[C@@H](NC(=O)C2(C(=O)O)CCC2)CN1C(=O)OCc1cnc2ccccc2c1` showed a Ratio [1] of 14.8 and a Ratio [2] of 11.6.
Compound `CO[C@@H]1C[C@@H](C(=O)NC[C@@H]2CC(Br)=NO2)N(C(=O)OCc2cnc3ccccc3c2)C1` has a Ratio [1] of 10.4 and a Ratio [2] of 7.7.
For `O=C(N[C@@H]1C[C@@H](C(=O)NC[C@@H]2CC(Br)=NO2)N(C(=O)OCc2cnc3ccccc3c2)C1)c1cccc(O)c1`, the Ratio [1] was 36.2 and the Ratio [2] was 18.1.
In the case of `N[C@@H]1C[C@@H](C(=O)NC[C@@H]2CC(Br)=NO2)N(C(=O)OCc2cnc3ccccc3c2)C1`, the Ratio [1] is reported as 2.6 and the Ratio [2] is reported as 3.1.
With `C[C@@]1(C(=O)NC[C@@H]2CC(Br)=NO2)CCCN1C(=O)OCc1cnc2ccccc2c1` the Ratio [1] was 2 and the Ratio [2] was 2.4.
For `O=C(NC[C@@H]1CC(Br)=NO1)[C@@H]1CCN1C(=O)OCc1cnc2ccccc2c1`, the Ratio [1] was 14.4 and the Ratio [2] was 13.6.
`C[C@H](OC(=O)N1CCC[C@H]1C(=O)NC[C@@H]1CC(Br)=NO1)c1ccc2ccccc2c1` was tested, and the Ratio [1] was 9 and the Ratio [2] was 11.5.
`O=C(NC[C@@H]1CC(Br)=NO1)[C@@H]1C[C@@H](c2cccc(O)c2)CN1C(=O)OCc1cnc2ccccc2c1` was tested, and the Ratio [1] was 52.2 and the Ratio [2] was 38.7.
Compound `C[C@H](OC(=O)N1CCC[C@@H]1C(=O)NC[C@@H]1CC(Br)=NO1)c1ccc2ccccc2c1` has a Ratio [1] of 2.9 and a Ratio [2] of 5.1.
Compound `CC(C)(C)OC(=O)N1CCC[C@H]1C(=O)NC[C@@H]1CC(Br)=NO1` has a Ratio [1] of 2.5 and a Ratio [2] of 2.3.
For `O=C(NC[C@@H]1CC(Br)=NO1)[C@@H]1C[C@@H](F)CN1C(=O)OCc1cnc2ccccc2c1`, the Ratio [1] was 7.3 and the Ratio [2] was 6.7.
`O=C(NC[C@@H]1CC(Br)=NO1)[C@@H]1CCCN1C(=O)OCc1ccccn1` was tested, and the Ratio [1] was 1.2 and the Ratio [2] was 1.6.
For `Cn1c(COC(=O)N2CCC[C@H]2C(=O)NC[C@@H]2CC(Br)=NO2)nc2ccccc21`, the Ratio [1] was “inactive” and the Ratio [2] was 0.85.
Work on `O=C(N[C@@H]1C[C@@H](C(=O)NC[C@@H]2CC(Br)=NO2)N(C(=O)OCc2cnc3ccccc3c2)C1)c1ccccc1` yielded a Ratio [1] of 25.8 and a Ratio [2] of 24.6.
Work on `O=C(NC[C@@H]1CC(Br)=NO1)[C@@H]1C[C@@H](c2ccccc2O)CN1C(=O)OCc1cnc2ccccc2c1` yielded a Ratio [1] of 33.8 and a Ratio [2] of 29.5.
With `O=C(N[C@@H]1C[C@@H](C(=O)NC[C@@H]2CC(Br)=NO2)N(C(=O)OCc2cnc3ccccc3c2)C1)c1ccccc1O` the Ratio [1] was 37.1 and the Ratio [2] was 37.1.
With `O=C(NC[C@@H]1CC(Br)=NO1)[C@@H]1CCN(C(=O)OCc2cnc3ccccc3c2)C1` the Ratio [1] was 8.8 and the Ratio [2] was 25.8.
Work on `O=C(NC[C@@H]1CC(Br)=NO1)[C@@H]1CCCN1C(=O)OCc1ccncc1` yielded a Ratio [1] of 2.6 and a Ratio [2] of 10.8.
With `O=C(NC[C@@H]1CC(Br)=NO1)[C@@H]1CCCN1C(=O)OCc1nc2ccccc2[nH]1` the Ratio [1] was “inactive” and the Ratio [2] was “inactive”.
Work on `O=C(C[C@@H]1CCCN1C(=O)OCc1cnc2ccccc2c1)NC[C@@H]1CC(Br)=NO1` yielded a Ratio [1] of 1.3 and a Ratio [2] of 1.3.
`O=C(NC[C@@H]1CC(Br)=NO1)[C@@H]1CCCN1C(=O)OCc1cnc2ccccc2n1` gave a Ratio [1] of 1.6 and a Ratio [2] of 15.4.
Work on `O=C(NC[C@@H]1CC(Br)=NO1)[C@@H]1C[C@H](c2ccccc2)CN1C(=O)OCc1cnc2ccccc2c1` yielded a Ratio [1] of 17.7 and a Ratio [2] of 17.2.
In the case of `O=C(NC[C@@H]1CC(Br)=NO1)[C@@H]1C[C@@H](c2cccc(Cl)c2)CN1C(=O)OCc1cnc2ccccc2c1`, the Ratio [1] is reported as 25.3 and the Ratio [2] is reported as 41.7.
Compound `O=C(NC[C@@H]1CC(Br)=NO1)[C@@H]1CCCN1C(=O)OCc1cccc(OCc2ccccc2)c1` has a Ratio [1] of 4.8 and a Ratio [2] of 3.9.
Work on `O=C(NC[C@@H]1CC(Br)=NO1)[C@@H]1C=C(c2ccccc2)CN1C(=O)OCc1cnc2ccccc2c1` yielded a Ratio [1] of 11.1 and a Ratio [2] of 18.9.
For `O=C(NC[C@@H]1CC(Br)=NO1)[C@@H]1CCCN1C(=O)OCc1ccnc2ccccc12`, the Ratio [1] was 2 and the Ratio [2] was 12.
For `COc1cccc(COC(=O)N2CCC[C@H]2C(=O)NC[C@@H]2CC(Br)=NO2)c1OC`, the Ratio [1] was “inactive” and the Ratio [2] was 1.7.
`O=C(NC[C@@H]1CC(Br)=NO1)[C@@H]1C[C@@H](c2c[nH]c3ccc(F)cc23)CN1C(=O)OCc1cnc2ccccc2c1` was tested, and the Ratio [1] was 18.4 and the Ratio [2] was 48.
`C#CCO[C@@H]1C[C@@H](C(=O)NC[C@@H]2CC(Br)=NO2)N(C(=O)OCc2cnc3ccccc3c2)C1` gave a Ratio [1] of 10.1 and a Ratio [2] of 7.1.
